ARFGAP1 inhibitor: inhibitors of rat ARFGAP1 GAP activity, primary screen, biochemical, fluorescence polarization, GDP tracer | Arfgap1-stimulated ARF1 GTP hydrolysis, GDP FP detection | inhibition, % at 16.5 µM | actives 0.26% (n = 360,000) | AID 651572, 2012;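 active = inhibition above a per-plate limit, mean inhibition of low control wells plus 3 SD, cut at about 25% in these data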;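 note: 0% = DMSO wells with enzyme and 100% = wells lacking Arfgap1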
Target sequence (Q62848 1-136 limits assumed): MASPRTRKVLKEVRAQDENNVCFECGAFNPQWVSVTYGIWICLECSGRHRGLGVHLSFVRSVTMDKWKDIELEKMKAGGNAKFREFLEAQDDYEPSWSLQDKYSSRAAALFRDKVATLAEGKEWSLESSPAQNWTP
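system = rat Arfgap1 catalytic domain, aa 1-136 | technique = FP, GDP Alexa 633 tracer displaced from anti-GDP antibody, 620/688 nm | compound = one concentration, 16.5 µM, DMSO 1.26% | medium = HEPES-based buffer, pH 7.5 | timing = compound-enzyme preincubation 20 min, reaction 120 min, detection 60 min, 25 °C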
Rtt109 HAT inh: inhibitors of C. albicans Rtt109/Vps75 HAT, primary screen, biochemical, ThioGlo CoA-SH fluorescence, plate reader; inhibition, % at 34.9 µM; Histone acetyltransferase RTT109 (Candida albicans (strain SC5314 / ATCC MYA-2876)), …; actives 0.16% (n = 330,000); purified Rtt109/Vps75, 4 h;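 active = inhibition of at least 50% in every replicate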
Target sequence (Q5AAJ8 whole entry, looked up): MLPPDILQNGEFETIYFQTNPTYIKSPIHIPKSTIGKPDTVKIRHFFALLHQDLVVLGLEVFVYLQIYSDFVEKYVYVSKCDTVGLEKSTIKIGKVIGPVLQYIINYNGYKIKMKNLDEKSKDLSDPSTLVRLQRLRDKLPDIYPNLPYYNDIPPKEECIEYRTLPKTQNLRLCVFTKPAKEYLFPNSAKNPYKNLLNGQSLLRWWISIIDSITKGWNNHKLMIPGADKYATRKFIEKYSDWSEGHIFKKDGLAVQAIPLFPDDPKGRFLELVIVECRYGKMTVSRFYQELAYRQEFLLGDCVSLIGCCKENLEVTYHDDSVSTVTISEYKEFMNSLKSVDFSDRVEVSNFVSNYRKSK
Efflux pump mplx: inhibitors of Candida efflux pumps in yeast, primary screen, S. cerevisiae, Nile Red, multiplex | S. cerevisiae Candida pump triplex | actives 0.44% (n = 330,000) | AID 485275, 2010 | inhibition, % at 10 µM;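 active = plate passing quality check with inhibition over a set limit, or well fluorescence over plate mean plus 4 SD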;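 note: Nile Red retained in pooled yeast measured as flow cytometry median fluorescence; 0% = buffer negative control and 100% = Enniatin B positive control; higher means more Nile Red kept so more efflux inhibition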
FGF22 binding: binders of human FGF22 protein, primary screen, FGF22 synaptogenesis inhibitor project, biophysical, thermal shift, single point; Fibroblast growth factor 22 (Homo sapiens), Q9HCT0; recombinant FGF22 thermal shift, SYPRO orange fluorescence; percent of sucrose octasulfate shift, DMSO zero; activity (Tm shift, normalised), % at 9.99 µM; actives 1.5% (n = 340,000); AID 651658, 2012;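 active = mean Tm shift, scaled 0 neutral to 100 positive control, at about 1.3% or above, every replicate too, limit read from the data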
Target sequence (Q9HCT0 whole entry, looked up): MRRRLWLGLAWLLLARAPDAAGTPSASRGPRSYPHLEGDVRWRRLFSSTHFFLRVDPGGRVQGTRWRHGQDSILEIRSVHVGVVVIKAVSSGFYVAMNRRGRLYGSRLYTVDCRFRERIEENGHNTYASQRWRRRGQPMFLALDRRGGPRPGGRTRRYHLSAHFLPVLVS
ASAP1 inh: inhibitors of human ASAP1 ArfGAP activity, primary screen, biochemical, fluorescence polarization; AID 624377, 2012; inhibition, % at 16.5 µM; ASAP1-stimulated ARF1 GTP hydrolysis, GDP FP detection; actives 0.19% (n = 360,000); in the data active = inhibition above about 25%;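 note: 0% = vehicle with enzyme and substrate and 100% = no enzyme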
Yeast cmpd fluor: flagged as fluorescent in efflux inhibitor counter-screen. actives 4% (n = 1,700). shares compounds with Efflux pump mplx. AID 588517. fluorescence ratio to DMSO, % at 10 µM. S. cerevisiae AD/pABC3, compound fluorescence, flow cytometry;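 active = fluorescence ratio to DMSO above its plate's cutoff, the plate mean ratio plus 5 SD, cut at about 210% in these data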;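 note: unstained yeast with no Nile Red so the signal is compound autofluorescence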
CaMdr1 efflux inh: inhibitors of Candida albicans Mdr1 efflux, confirmation, flow cytometry, singleplex, Cherry Pick1 set | inhibition, % at 10 µM | actives 1% (n = 1,700) | shares compounds with Efflux pump mplx | S. cerevisiae AD/CaMDR1, Nile Red efflux; in the data active = inhibition above about 26%;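 note: 0% = DMSO vehicle and 100% = reference inhibitor; higher means more Nile Red retained so more efflux inhibition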
Cdr2 pump inh: inhibitors of Candida albicans Cdr2 efflux pump, confirmation, S. cerevisiae AD/CaCDR2, flow cytometry, cherry pick 1, singleplex; shares compounds with Efflux pump mplx; Nile Red retention; Nile Red retention ratio vs DMSO, % at 10 µM; actives 4% (n = 1,700); AID 588520, 2011; in the data active = Nile Red retention ratio vs DMSO above about 190%;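 note: higher ratio means more blocking of Cdr2 efflux of the dye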
CaCdr1 efflux inh: inhibitors of Candida albicans Cdr1 efflux pump, confirmation, S. cerevisiae AD/CaCDR1, flow cytometry, cherry pick 1, singleplex | actives 1% (n = 1,700) | shares compounds with Efflux pump mplx | Nile Red efflux | inhibition, % at 10 µM;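 active = inhibition above the screen-wide mean plus twice its standard deviation, cut at about 32% in these data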
Starred values were filed as active, the others as inactive; / = no result given. In the library only some 1.9% were active in any assay of this set; here they are far more common.

SMILES	ARFGAP1 inhibitor	Rtt109 HAT inh	Efflux pump mplx	FGF22 binding	ASAP1 inh	Yeast cmpd fluor	CaMdr1 efflux inh	Cdr2 pump inh	CaCdr1 efflux inh
Cn1cnc(S(=O)(=O)N2C[C@@H](O)COC[C@H]3O[C@H](CC(=O)NCc4ccc(F)cc4)CC[C@@H]32)c1	/	/	/	0.1	/	/	/	/	/
COC(=O)Cn1c(CN2CCOCC2)nc2c1c(=O)[nH]c(=O)n2C	-5.2	-7.7	1.2*	0.1	5.9	108.3	0.0	103.6	0.1
COc1cccc(C(=O)NC2CC(C)(C)Cc3c2cnn3-c2cccc(F)c2)c1OC (stereo unspecified)	2.7	-0.6	-0.1	-0.3	5.0	106.7	-0.2	106.3	0.0
Cc1ccccc1NC(=O)COc1ccccc1C	-2.6	8.5	0.1	0.1	-5.1	/	/	/	/
O=C(COC(=O)c1cccc(Cl)c1)NCCN1C(=O)CSC1=O	-3.4	2.2	0.0	-0.2	-1.6	95.5	-0.3	89.9	-0.1
CCC1=C(OC(=O)N(CC)CC)N2C(=O)OC(=NCCc3c[nH]c4ccccc34)[C@]2(Cc2ccccc2)[C@H]2C1=CC[C@H]1C(=O)N(CC)C(=O)[C@H]12	2.3	14.8	39.3*	-0.2	-13.7	106.2	0.2	91.4	-0.1
N#C/C(=C/c1ccc(-c2ccc(S(N)(=O)=O)cc2)o1)C(=O)Nc1ccccc1	0.9	-6.4	9.7*	/	10.8	98.2	-0.1	91.4	0.0
Cc1nc(C)c(-c2csc(Nc3ccccn3)n2)s1	-1.1	-5.8	0.0	-0.2	16.9	/	/	/	/
Cc1ccc(CCNC(=O)CCCn2nc(C)c3c(C)n(-c4ccc(C)cc4)nc3c2=O)cc1	3.3	2.8	-0.5	-0.1	5.1	223.7	0.5	103.9	0.4
CO[C@H]1CN(C)C(=O)c2ccc(NC(=O)c3ccc(F)cc3)cc2OC[C@@H](C)N(C(=O)CC2CC2)C[C@@H]1C	/	/	/	0.2	/	/	/	/	/
Cc1ccc(-c2c[n+](CC(=O)Nc3ccccc3C)c3n2CCC3)cc1	8.4	16.3	0.0	0.0	2.1	103.1	-0.4	91.9	-0.1
CC(C)C(=O)N1CCC2(CC1)Oc1ccc(Cl)cc1C(=O)C21CC(c2ccccc2)=NO1 (stereo unspecified)	-4.3	2.0	0.4	0.0	10.2	/	/	/	/
COc1cc(N2CCCC2)c(OC)cc1/C=C1/NC(=S)NC1=O	-5.2	-6.9	0.5*	/	9.9	288.7*	0.0	120.4	0.0
CCOc1ccc(NC(=O)N2CCC(n3c(=O)[nH]c4ccccc43)CC2)cc1	4.1	-5.2	0.8*	0.0	1.4	91.9	-0.1	99.6	-0.1
CCc1ccc(CNC(=O)CCn2nc(C)c3c(C)n(-c4ccccc4)nc3c2=O)cc1	-9.5	6.5	0.0	0.0	-9.3	/	/	/	/
Cc1ccc(NC(=O)c2cccc(S(=O)(=O)N(C)c3ccccc3)c2)cc1S(=O)(=O)N1CCOCC1	9.4	-7.1	8.0*	/	-8.5	106.7	-0.1	103.6	0.1
CC(C)(C)CN1C(N)=NC[C@@H]1Cc1ccc(O)cc1	-4.3	-2.1	-0.1	0.0	10.7	104.5	-0.1	112.4	0.1
CSc1nc(NS(=O)(=O)c2cc(Br)ccc2Br)cc(=O)[nH]1	4.9	4.1	0.0	-0.1	-4.6	/	/	/	/
CS(=O)(=O)c1ccc(Cl)c(NC(=O)c2cccc(Br)c2)c1	-9.7	-7.8	5.8*	/	4.2	99.7	-0.1	90.1	0.0
CCn1ncc(Br)c1C(=O)Nc1sc2c(c1C(=O)OC)CCC2	2.6	-11.8	0.4	/	-4.9	97.6	-0.1	111.6	-0.1
O=C(O)CC(SCC(=O)Nc1ccc(S(=O)(=O)N2CCCC2)cc1)C(=O)O (stereo unspecified)	-6.1	5.7	-0.4	0.2	11.7	/	/	/	/
O=C(C1CCCO1)N1CCN(C(=S)Nc2ccc(F)cc2)CC1 (stereo unspecified)	2.7	-12.4	2.5*	0.1	-3.9	106.7	0.1	108.3	0.1
CCCc1nc2c(ccc3ccccc32)cc1CC	4.2	-11.5	-0.3	0.0	11.3	/	/	/	/
COc1ccc(NC(=O)CSc2nc(N)c3cc4c(nc3n2)CC(C)(C)OC4)cc1	-3.6	1.2	-0.1	0.5	4.4	/	/	/	/
O=C(c1ccc2c(c1)OCO2)N1CCC2(CC1)Oc1ccc(F)cc1C(=O)C21CC(c2ccccc2)=NO1 (stereo unspecified)	-9.2	6.9	84.9*	0.4	16.3	92.1	81.5*	94.0	49.5*
SMILES	ARFGAP1 inhibitor	Rtt109 HAT inh	Efflux pump mplx	FGF22 binding	ASAP1 inh	Yeast cmpd fluor	CaMdr1 efflux inh	Cdr2 pump inh	CaCdr1 efflux inh
CC(C)C#Cc1ccc([C@H]2[C@@H](CO)N3C(=O)CN(C(=O)C4CCCCC4)C[C@H]23)cc1	/	/	/	1.0	/	/	/	/	/
CCCCN1C(N)=NC[C@H]1Cc1ccc(O)cc1	-6.9	4.1	-0.1	0.1	-3.5	98.6	-0.3	101.5	0.0
CSc1nsc(SC)c1C(=O)NC(=O)Nc1cccnc1	-5.1	6.1	0.8*	0.1	-2.3	106.9	-0.1	111.5	0.0
Cc1ccnc(N2C(=O)c3cccc4c([N+](=O)[O-])ccc(c34)C2=O)c1	0.2	1.2	0.9*	0.1	-9.8	215.7	0.7	128.8	0.8
CCCC(C)C(=O)Nc1ccc(Cl)cc1Cl (stereo unspecified)	-4.2	3.7	-0.1	/	-7.0	/	/	/	/
CCOc1ccc(C(=O)Nc2cccc(-c3nc4cccnc4o3)c2)cc1Cl	/	5.6	1.0*	/	/	113.2	0.1	114.4	-0.1
Cc1ccc(Nc2nc(Oc3ccc(OCc4ccccc4)nn3)nc(N3CCOCC3)n2)cc1	-7.4	-3.3	0.7*	/	-5.0	108.3	-0.1	109.9	-0.1
CCC(=O)Nc1ccc2c(c1)C(=O)N(C)C[C@@H](OC)[C@H](C)CN(C(=O)COC)[C@H](C)CO2	/	/	/	-0.1	/	/	/	/	/
